Results taken from ChEMBL document CHEMBL1681711, “Discovery of a potent, orally bioavailable pyrimidine VLA-4 antagonist effective in a sheep asthma model” (Bioorg Med Chem Lett, 2011).
Active and inactive are the calls of the source. The calls are words filed in the database; no cut-off is given here.

Assays:
Integrin alpha-4/beta-1 = Integrin alpha-4/beta-1 (Homo sapiens, UniProt P05556+P13612); assay: Inhibition of integrin alpha4beta1-mediated Jurkat cell adhesion to VCAM-1 by FACS analysis; format: cell-based
Integrin alpha-4/beta-1, sequence (P05556 whole entry): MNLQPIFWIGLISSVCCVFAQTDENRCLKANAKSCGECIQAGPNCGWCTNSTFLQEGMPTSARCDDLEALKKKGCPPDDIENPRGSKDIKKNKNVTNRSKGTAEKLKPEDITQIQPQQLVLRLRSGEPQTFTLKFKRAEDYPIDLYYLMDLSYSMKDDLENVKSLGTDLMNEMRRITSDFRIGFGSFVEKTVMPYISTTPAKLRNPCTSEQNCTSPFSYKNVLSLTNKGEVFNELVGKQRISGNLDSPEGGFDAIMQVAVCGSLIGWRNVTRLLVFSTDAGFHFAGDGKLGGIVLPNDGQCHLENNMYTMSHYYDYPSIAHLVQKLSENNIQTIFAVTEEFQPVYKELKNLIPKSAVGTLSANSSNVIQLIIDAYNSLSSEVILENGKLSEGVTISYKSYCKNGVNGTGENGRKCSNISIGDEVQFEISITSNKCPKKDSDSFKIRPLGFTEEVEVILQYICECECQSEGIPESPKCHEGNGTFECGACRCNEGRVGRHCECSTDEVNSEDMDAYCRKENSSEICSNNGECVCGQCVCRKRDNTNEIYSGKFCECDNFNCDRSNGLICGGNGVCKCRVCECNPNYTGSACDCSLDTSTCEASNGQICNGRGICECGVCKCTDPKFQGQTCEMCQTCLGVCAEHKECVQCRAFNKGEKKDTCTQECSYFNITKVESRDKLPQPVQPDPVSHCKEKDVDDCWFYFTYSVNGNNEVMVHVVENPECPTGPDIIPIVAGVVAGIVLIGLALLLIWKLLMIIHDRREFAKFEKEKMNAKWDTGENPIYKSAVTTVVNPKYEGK
Integrin alpha-4/beta-1, sequence (P13612 whole entry): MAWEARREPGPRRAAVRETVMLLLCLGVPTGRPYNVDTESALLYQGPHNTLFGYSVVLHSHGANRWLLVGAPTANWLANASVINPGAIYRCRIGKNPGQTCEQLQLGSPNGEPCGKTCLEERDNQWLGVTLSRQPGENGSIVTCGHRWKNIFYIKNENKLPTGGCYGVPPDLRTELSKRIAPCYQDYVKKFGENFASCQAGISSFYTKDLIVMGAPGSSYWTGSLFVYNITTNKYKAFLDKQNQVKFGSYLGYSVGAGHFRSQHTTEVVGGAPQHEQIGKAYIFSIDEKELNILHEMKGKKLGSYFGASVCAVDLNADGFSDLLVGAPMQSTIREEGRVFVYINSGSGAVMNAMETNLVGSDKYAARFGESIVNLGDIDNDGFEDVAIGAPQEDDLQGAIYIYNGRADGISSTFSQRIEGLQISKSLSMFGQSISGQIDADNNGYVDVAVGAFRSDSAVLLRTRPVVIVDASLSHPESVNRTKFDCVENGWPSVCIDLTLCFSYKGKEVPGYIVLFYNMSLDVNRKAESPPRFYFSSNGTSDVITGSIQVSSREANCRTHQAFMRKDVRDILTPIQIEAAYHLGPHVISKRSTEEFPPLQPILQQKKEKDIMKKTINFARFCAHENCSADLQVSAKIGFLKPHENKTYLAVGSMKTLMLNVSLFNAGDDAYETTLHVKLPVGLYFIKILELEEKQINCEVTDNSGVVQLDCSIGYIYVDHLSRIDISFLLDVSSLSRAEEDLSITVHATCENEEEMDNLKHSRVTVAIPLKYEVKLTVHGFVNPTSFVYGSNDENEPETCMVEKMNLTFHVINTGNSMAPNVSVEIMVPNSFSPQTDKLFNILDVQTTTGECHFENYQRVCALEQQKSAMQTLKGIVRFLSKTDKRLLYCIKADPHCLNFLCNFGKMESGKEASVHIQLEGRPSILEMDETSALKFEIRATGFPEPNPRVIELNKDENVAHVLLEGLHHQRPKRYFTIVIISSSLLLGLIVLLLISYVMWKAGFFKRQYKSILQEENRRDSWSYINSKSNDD
Procedure, shortened: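 α4β1-positive Jurkat cells were incubated with recombinant soluble VCAM-1, and binding of this ligand was measured by flow cytometry (FACS).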

Ovis aries [1] = assay: Antiasthamatic activity in po dosed sheep asthma model assessed as prevention of carbachol-induced late phase hyperresponsiveness; format: functional; conditions: read-out: MED
[2] = Drug excretion in Sprague-Dawley rat bile at 10 mg/kg, po; format: ADME, organism-based; design: dose 10 mg/kg, route oral; conditions: read-out: Activity
Ovis aries [3] = assay: Antiasthamatic activity in po dosed sheep asthma model assessed as prevention of carbachol-induced early phase hyperresponsiveness; format: functional; conditions: read-out: MED
[4] = Oral bioavailability in Sprague-Dawley rat at 10 mg/kg; format: ADME, organism-based; conditions: in vivo
[5] = Clearance in cynomolgus monkey at 3 mg/kg, iv and 10 mg/kg, po; format: ADME, organism-based, Macaca fascicularis; conditions: in vivo
Procedure, shortened: (§1)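 Male monkeys in each arm; the compound was given at 3 mg/kg intravenously and at 10 mg/kg orally.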

[6] = Bioavailability in Sprague-Dawley rat at 10 mg/kg, iv and po; format: ADME, organism-based; conditions: in vivo
Procedure, shortened: (§2)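 Male rats in each arm; the compound was given at 10 mg/kg both intravenously and orally, with parameters taken from these two arms.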

[7] = Bioavailability in cynomolgus monkey at 3 mg/kg, iv and 10 mg/kg, po; format: ADME, organism-based, Macaca fascicularis; conditions: in vivo; procedure, shortened: as §1
[8] = Half life in cynomolgus monkey at 3 mg/kg, iv and 10 mg/kg, po; format: ADME, organism-based, Macaca fascicularis; conditions: in vivo; procedure, shortened: as §1
Ovis aries [9] = assay: Antiasthamatic activity in sheep asthma model assessed as prevention of carbachol-induced hyperresponsiveness at 0.3 mg/kg, po; format: functional, organism-based; design: dose 0.3 mg/kg
[10] = Half life in Sprague-Dawley rat at 10 mg/kg, iv and po; format: ADME, organism-based; design: dose 10 mg/kg, route oral; conditions: in vivo; procedure, shortened: as §2
Rattus norvegicus = assay: Volume of distribution in Sprague-Dawley rat at 10 mg/kg, iv and po; format: ADME, organism-based; design: dose 10 mg/kg, route oral; conditions: in vivo; procedure, shortened: as §2
[11] = Volume of distribution in cynomolgus monkey at 3 mg/kg, iv and 10 mg/kg, po; format: ADME, organism-based, Macaca fascicularis; conditions: in vivo; procedure, shortened: as §1
[12] = Half life in Beagle dog at 3 mg/kg, iv and 10 mg/kg, po; format: ADME, organism-based, Canis lupus familiaris; conditions: in vivo
Procedure, shortened: (§3)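 Male dogs in each arm; the intravenous arm used 3 mg/kg and the oral arm 10 mg/kg.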

Ovis aries [13] = assay: Antiasthamatic activity in sheep asthma model assessed as prevention of carbachol-induced hyperresponsiveness at 1 mg/kg, po; format: functional, organism-based; design: dose 1 mg/kg
[14] = Bioavailability in Beagle dog at 3 mg/kg, iv and 10 mg/kg, po; format: ADME, organism-based, Canis lupus familiaris; conditions: in vivo; procedure, shortened: as §3
[15] = Clearance in Beagle dog at 3 mg/kg, iv and 10 mg/kg, po; format: ADME, organism-based, Canis lupus familiaris; conditions: in vivo; procedure, shortened: as §3
[16] = Volume of distribution in Beagle dog at 3 mg/kg, iv and 10 mg/kg, po; format: ADME, organism-based, Canis lupus familiaris; conditions: in vivo; procedure, shortened: as §3

For Cc1ccsc1-c1cncnc1N[C@@H](Cc1ccc(OC(=O)N(C)C)cc1)C(=O)O, the IC50 (Integrin alpha-4/beta-1) was 5 nM.
Work on CN(C)C(=O)Oc1ccc(C[C@H](Nc2ncncc2-c2ccc[nH]2)C(=O)O)cc1 yielded an IC50 (Integrin alpha-4/beta-1) of 75 nM.
In the case of CN(C)C(=O)Oc1ccc(C[C@H](Nc2ncncc2-c2c(F)cccc2F)C(=O)O)cc1, the IC50 (Integrin alpha-4/beta-1) is reported as 27 nM.
With Cc1ccccc1-c1cnc(N(C)C2CCN(C)CC2)nc1N[C@@H](Cc1ccc(OC(=O)N(C)C)cc1)C(=O)O the IC50 (Integrin alpha-4/beta-1) was 68 nM.
In the case of CCN(CC)c1ncc(-c2ccccc2C)c(N[C@@H](Cc2ccc(OC(=O)N(C)C)cc2)C(=O)O)n1, the IC50 (Integrin alpha-4/beta-1) is reported as 5.7 nM.
With Cc1ccccc1-c1cnc(N(C)C2CCCCC2)nc1N[C@@H](Cc1ccc(OC(=O)N(C)C)cc1)C(=O)O the IC50 (Integrin alpha-4/beta-1) was 20 nM, the minimal effective dose (Ovis aries [1]) was 10 mg/kg and the dose excreted [2] was < 3%. The minimal effective dose (Ovis aries [3]) was 10 mg/kg and the bioavailability [4] was 26%.
In the case of CN(C)C(=O)Oc1ccc(C[C@H](Nc2ncnc3ccccc23)C(=O)O)cc1, the IC50 (Integrin alpha-4/beta-1) is reported as 190 nM.
Compound Cc1ccccc1-c1cnc(N(C)CC(C)C)nc1N[C@@H](Cc1ccc(OC(=O)N(C)C)cc1)C(=O)O has an IC50 (Integrin alpha-4/beta-1) of 7 nM.
CN(C)C(=O)Oc1ccc(C[C@H](Nc2ncncc2-c2cccnc2)C(=O)O)cc1 gave an IC50 (Integrin alpha-4/beta-1) of 130 nM.
Cc1ccccc1-c1cncnc1N[C@@H](Cc1ccc(OC(=O)N(C)C)cc1)C(=O)O showed an IC50 (Integrin alpha-4/beta-1) of 25 nM.
With CN(C)C(=O)Oc1ccc(C[C@H](Nc2ncncc2-c2ccccc2C(F)(F)F)C(=O)O)cc1 the IC50 (Integrin alpha-4/beta-1) was 90 nM.
CN(C)C(=O)Oc1ccc(C[C@H](NC(=O)c2ccccc2)C(=O)O)cc1 gave an IC50 (Integrin alpha-4/beta-1) of 130 nM.
For Cc1noc(C)c1-c1cncnc1N[C@@H](Cc1ccc(OC(=O)N(C)C)cc1)C(=O)O, the IC50 (Integrin alpha-4/beta-1) was < 1 nM.
For Cc1cc(C)c(-c2cncnc2N[C@@H](Cc2ccc(OC(=O)N(C)C)cc2)C(=O)O)c(C)c1, the IC50 (Integrin alpha-4/beta-1) was 100 nM.
Compound Cc1ccccc1-c1cnc(N2CCCCC2)nc1N[C@@H](Cc1ccc(OC(=O)N(C)C)cc1)C(=O)O has an IC50 (Integrin alpha-4/beta-1) of 32 nM.
Work on CN(C)C(=O)Oc1ccc(C[C@H](Nc2nc(N(C)C3CCCCC3)nc3ccccc23)C(=O)O)cc1 yielded an IC50 (Integrin alpha-4/beta-1) of 8 nM.
Work on CN(C)C(=O)Oc1ccc(C[C@H](Nc2ncncc2-c2cccc(Cl)c2Cl)C(=O)O)cc1 yielded an IC50 (Integrin alpha-4/beta-1) of 77 nM.
CCN(CC)c1ncc(-c2c(C)noc2C)c(N[C@@H](Cc2ccc(OC(=O)N(C)C)cc2)C(=O)O)n1 gave a clearance [5] of 13.5 mL/min/kg, a bioavailability [6] of 19% and a bioavailability [7] of 16%. For the same compound, the half-life [8] was 1.1 h, the Activity (Ovis aries [9]) was “inactive” and the half-life [10] was 1.4 h. The Vd (Rattus norvegicus) was 0.346 L/kg, the Vd [11] was 1.29 L/kg and the half-life [12] was 0.9 h. For the same compound, the Activity (Ovis aries [13]) was “Active”, the bioavailability [14] was 59% and the clearance [15] was 6.73 mL/min/kg. It also gave a Vd [16] of 0.524 L/kg.
In the case of Cc1ccccc1-c1cnc(N(C)C2CC2)nc1N[C@@H](Cc1ccc(OC(=O)N(C)C)cc1)C(=O)O, the IC50 (Integrin alpha-4/beta-1) is reported as 20 nM.
In the case of Cc1ccccc1-c1cnc(N(C)C2CCC2)nc1N[C@@H](Cc1ccc(OC(=O)N(C)C)cc1)C(=O)O, the IC50 (Integrin alpha-4/beta-1) is reported as 10 nM.
CCN(C)c1ncc(-c2ccccc2C)c(N[C@@H](Cc2ccc(OC(=O)N(C)C)cc2)C(=O)O)n1 gave an IC50 (Integrin alpha-4/beta-1) of 5.3 nM.
CN(C)C(=O)Oc1ccc(C[C@H](Nc2ncncc2-c2cccs2)C(=O)O)cc1 gave an IC50 (Integrin alpha-4/beta-1) of 16 nM.
For CN(C)C(=O)Oc1ccc(C[C@H](Nc2ncncc2-c2cccc([N+](=O)[O-])c2)C(=O)O)cc1, the IC50 (Integrin alpha-4/beta-1) was 180 nM.
Compound CN(C)C(=O)Oc1ccc(C[C@H](Nc2ncncc2-c2ccccc2)C(=O)O)cc1 has an IC50 (Integrin alpha-4/beta-1) of 300 nM.
In the case of CN(C)C(=O)Oc1ccc(C[C@H](Nc2ncncc2-c2ccccc2F)C(=O)O)cc1, the IC50 (Integrin alpha-4/beta-1) is reported as 18 nM.
Compound CN(C)C(=O)Oc1ccc(C[C@H](Nc2ncncc2-c2ccncc2)C(=O)O)cc1 has an IC50 (Integrin alpha-4/beta-1) of 85 nM.
Compound CCCN(CC)c1ncc(-c2ccccc2C)c(N[C@@H](Cc2ccc(OC(=O)N(C)C)cc2)C(=O)O)n1 has an IC50 (Integrin alpha-4/beta-1) of 4.9 nM.
Cc1ccccc1-c1cnc(N(C)C)nc1N[C@@H](Cc1ccc(OC(=O)N(C)C)cc1)C(=O)O gave an IC50 (Integrin alpha-4/beta-1) of 29 nM.
With Cc1ccccc1-c1cnc(N(C)c2ccc(Cl)cc2)nc1N[C@@H](Cc1ccc(OC(=O)N(C)C)cc1)C(=O)O the IC50 (Integrin alpha-4/beta-1) was 107 nM.
In the case of COc1ccccc1-c1cncnc1N[C@@H](Cc1ccc(OC(=O)N(C)C)cc1)C(=O)O, the IC50 (Integrin alpha-4/beta-1) is reported as 16 nM.
